# Measurements collected from several papers.
# Each line is one published result; the experiments were not run side by side.
# Target: Carbonic anhydrase 2 (CA2, Homo sapiens, UniProt P00918)
# Read-out: enzyme activity
# Action: inhibitor
SMILES,test,measurement,result
O=C(Nc1ccc(F)cc1)Nc1ccc2c(c1)C=CCP(=O)(O)O2,stopped-flow,Ki,> 10 µM
CC(C)c1cc2c(c(O)c1O)[C@@]13CCCC(C)(C)[C@@H]1[C@H](OC3=O)[C@H]2O,,Ki,0.00499 µM
NC(=S)N/N=C1/c2ccccc2[C@@H]2[C@H]1[C@@H](c1ccsc1)[C@H](C(=O)c1ccsc1)[C@H]2c1ccsc1 (racemic),absorbance,IC50,0.523 µM
CC(C)c1cc2c(c(O)c1O)[C@@]13CCCC(C)(C)[C@@H]1C[C@@H]2OC3=O,,IC50,0.00547 µM
Cc1ccc([C@@H]2[C@@H](C(=O)c3cccs3)[C@H](c3ccco3)[C@H]3/C(=N\NC(N)=S)c4ccccc4[C@H]32)cc1 (racemic),absorbance,IC50,0.844 µM
Cc1c(Cl)c(=O)oc2cc(OCCCC[Se]C#N)ccc12,stopped-flow,Ki,> 100 µM
CC(C)c1cc2c(c(O)c1O)[C@@]1(C(=O)O)CCCC(C)(C)[C@@H]1CC2,,Ki,0.0042 µM
Cc1ccc([C@H]2[C@H](C(=O)c3cccs3)[C@@H](c3cccs3)[C@@H]3c4ccccc4/C(=N/NC(N)=S)[C@@H]32)cc1 (racemic),absorbance,IC50,0.562 µM
Cc1cc(=O)oc2cc(OCCCC[Se]C#N)ccc12,stopped-flow,Ki,> 100 µM
O=C(Nc1ccc2c(c1)C=CCP(=O)(O)O2)c1ccc(F)cc1,stopped-flow,Ki,> 10 µM
NC(=S)N/N=C1/c2ccccc2[C@@H]2[C@H]1[C@@H](c1ccc(C(F)(F)F)cc1)[C@H](C(=O)c1ccc(C(F)(F)F)cc1)[C@H]2c1ccc(C(F)(F)F)cc1 (racemic),absorbance,IC50,0.551 µM
O=C(Nc1ccc2c(c1)C=CCP(=O)(O)O2)c1cccs1,stopped-flow,Ki,> 10 µM
CC(C)c1cc2c(c(O)c1O)[C@@]13CCCC(C)(C)[C@@H]1[C@@H](O)[C@@H]2OC3=O,,IC50,0.00578 µM
COc1ccc(C(=O)[C@@H]2[C@@H](c3ccc(OC)cc3)[C@@H]3c4ccccc4/C(=N/NC(N)=S)[C@@H]3[C@H]2c2ccc(OC)cc2)cc1 (racemic),absorbance,IC50,0.992 µM
O=C(Nc1ccc2c(c1)C=CCP(=O)(O)O2)c1ccc([N+](=O)[O-])cc1,stopped-flow,Ki,> 10 µM
